From ChEMBL document CHEMBL4376826 (J Med Chem, 2020)
Values after ≈ are worked out from the molar mass of the structure shown.

What was measured:
[1] = Inhibition of adenosine transporter (unknown origin) at 10 uM; format: ADME; settings: human
[2] = Permeability at pH 7.4 by PAMPA; format: ADME; settings: read-out: permeability
[3] = Half life in mouse liver S9 fraction; format: ADME, subcellular
Outline: (§1)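 Metabolic stability of the dihydrodiols measured in vitro with mouse and human liver S9 fractions and with mouse and human hepatocytes; half-life from substrate depletion.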

[4] = target: T1, Amine oxidase [flavin-containing] B (Homo sapiens, UniProt P27338); experiment: Inhibition of monoamino oxidase B (unknown origin)
T1 sequence (P27338 whole entry): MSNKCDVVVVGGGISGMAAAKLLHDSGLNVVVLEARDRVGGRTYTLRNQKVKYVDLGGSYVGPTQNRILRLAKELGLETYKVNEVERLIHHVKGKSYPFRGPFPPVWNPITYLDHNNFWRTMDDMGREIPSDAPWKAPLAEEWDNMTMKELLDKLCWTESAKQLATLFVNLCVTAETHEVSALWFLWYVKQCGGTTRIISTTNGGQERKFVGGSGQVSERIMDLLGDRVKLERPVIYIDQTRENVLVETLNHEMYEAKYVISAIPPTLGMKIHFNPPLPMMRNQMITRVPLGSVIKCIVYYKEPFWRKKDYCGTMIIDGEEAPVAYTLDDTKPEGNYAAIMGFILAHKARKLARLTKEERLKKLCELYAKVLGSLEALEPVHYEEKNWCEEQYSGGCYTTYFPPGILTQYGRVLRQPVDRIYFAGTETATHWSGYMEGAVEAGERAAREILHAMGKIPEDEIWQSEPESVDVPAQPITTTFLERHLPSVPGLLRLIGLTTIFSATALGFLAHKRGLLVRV

UGT1A9 = UGT1A9 (Homo sapiens, UniProt O60656); experiment: Inhibition of human UGT1A9 assessed as residual enzyme activity at 10 uM relative to control; format: ADME; settings: read-out: Activity
[5] = Intrinsic clearance in human hepatocytes; format: ADME, cell-based, Hepatocyte
[6] = target: UDP-glucuronosyltransferase 1A4 (Homo sapiens, UniProt P22310); experiment: Drug metabolism assessed as human UGT1A4-mediated metabolism by measuring intrinsic clearance; format: ADME; settings: recombinant enzyme
[7] = Retention time in human plasma by LC-MS/MS analysis; format: ADME, cell-free
[8] = Protein binding in human plasma assessed as bound fraction; format: ADME, cell-free; settings: read-out: PPB (converted)
Outline: (§2)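 Binding measured in 100% plasma; reported as fraction bound.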

UGT1A3 = UGT1A3 (Homo sapiens, UniProt P35503); experiment: Inhibition of human UGT1A3 assessed as residual enzyme activity at 10 uM relative to control; format: ADME; settings: read-out: Activity
[9] = Inhibition of adenosine transporter (unknown origin); format: ADME, Homo sapiens
[10] = target: T1, Amine oxidase [flavin-containing] B; experiment: Inhibition of monoamino oxidase B (unknown origin) at 10 uM
[11] = Retention time in beta-naphthoflavone/phenobarbital-induced rat liver S9 fraction at 100 ug/ml in presence of NADPH measured after 4 hrs by UV-Vis spectroscopy; format: ADME, subcellular; settings: s9, 4 h
[12] = tested on: UDP-glucuronosyltransferases (UGTs); experiment: Drug metabolism assessed as human UGT-mediated metabolism by measuring intrinsic clearance; format: ADME, protein assay
[13] = Intrinsic clearance in mouse hepatocytes; format: ADME, cell-based, Hepatocyte
[14] = target: Solute carrier organic anion transporter family member 1B3 (Homo sapiens, UniProt Q9NPD5); experiment: Inhibition of OATP1B3 (unknown origin); format: ADME
[15] = Half life in human liver S9 fraction; format: ADME, subcellular; outline: as §1
[16] = Half life in human hepatocytes; format: ADME, cell-based, Hepatocyte; outline: as §1
[17] = target: Solute carrier organic anion transporter family member 1B1 (Homo sapiens, UniProt Q9Y6L6); experiment: Inhibition of OATP1B1 (unknown origin); format: ADME
[18] = Lipophilicity, logD of the compound at pH 7.4; format: physicochemical; settings: buffer
[19] = target: Multidrug and toxin extrusion protein 1 (Homo sapiens, UniProt Q96FL8); experiment: Inhibition of MATE1 (unknown origin); format: ADME
[20] = Retention time in beta-naphthoflavone/phenobarbital-induced rat liver S9 fraction at 100 ug/ml in presence of NADPH by LC-MS/MS analysis; format: ADME, subcellular
[21] = Protein binding in mouse plasma assessed as bound fraction; format: ADME, cell-free; outline: as §2
[22] = Drug level in beta-naphthoflavone/phenobarbital-induced rat liver S9 fraction treated with 100 ug/ml Ezutromid-1 assessed as compound formation in presence of NADPH measured after 4 hrs by UV-Vis spectroscopy; format: ADME, subcellular; settings: s9, 4 h
[23] = target: Broad substrate specificity ATP-binding cassette transporter ABCG2 (Homo sapiens, UniProt Q9UNQ0); experiment: Inhibition of BCRP (unknown origin); format: ADME
[24] = Intrinsic clearance in mouse liver S9 fraction; format: ADME, subcellular; settings: read-out: CLH
[25] = Intrinsic clearance in human liver S9 fraction; format: ADME, subcellular; settings: read-out: CLH
[26] = Half life in mouse hepatocytes; format: ADME, cell-based, Hepatocyte; outline: as §1
[27] = Kinetic aqueous solubility of the compound; format: physicochemical; settings: buffer; read-out: Kinetic_solubility
UGT1A4 = UGT1A4 (Homo sapiens, UniProt P22310); experiment: Inhibition of human UGT1A4 assessed as residual enzyme activity at 10 uM relative to control; format: ADME; settings: read-out: Activity
UGT1A4, sequence (P22310 whole entry): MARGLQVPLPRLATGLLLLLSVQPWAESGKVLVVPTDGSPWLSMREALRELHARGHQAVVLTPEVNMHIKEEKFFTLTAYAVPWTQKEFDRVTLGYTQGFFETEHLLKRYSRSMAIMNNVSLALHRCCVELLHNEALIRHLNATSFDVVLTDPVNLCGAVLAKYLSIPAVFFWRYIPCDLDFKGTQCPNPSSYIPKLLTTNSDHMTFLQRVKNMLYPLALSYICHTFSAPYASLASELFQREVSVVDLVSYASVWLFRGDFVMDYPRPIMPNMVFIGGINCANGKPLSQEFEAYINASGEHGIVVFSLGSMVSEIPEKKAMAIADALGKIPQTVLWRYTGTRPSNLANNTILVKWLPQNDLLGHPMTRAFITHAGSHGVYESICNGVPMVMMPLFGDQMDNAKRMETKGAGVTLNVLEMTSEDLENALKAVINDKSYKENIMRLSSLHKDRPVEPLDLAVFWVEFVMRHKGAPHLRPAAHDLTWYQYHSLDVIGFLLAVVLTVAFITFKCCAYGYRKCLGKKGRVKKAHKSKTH

UGT1A3, sequence (P35503 whole entry): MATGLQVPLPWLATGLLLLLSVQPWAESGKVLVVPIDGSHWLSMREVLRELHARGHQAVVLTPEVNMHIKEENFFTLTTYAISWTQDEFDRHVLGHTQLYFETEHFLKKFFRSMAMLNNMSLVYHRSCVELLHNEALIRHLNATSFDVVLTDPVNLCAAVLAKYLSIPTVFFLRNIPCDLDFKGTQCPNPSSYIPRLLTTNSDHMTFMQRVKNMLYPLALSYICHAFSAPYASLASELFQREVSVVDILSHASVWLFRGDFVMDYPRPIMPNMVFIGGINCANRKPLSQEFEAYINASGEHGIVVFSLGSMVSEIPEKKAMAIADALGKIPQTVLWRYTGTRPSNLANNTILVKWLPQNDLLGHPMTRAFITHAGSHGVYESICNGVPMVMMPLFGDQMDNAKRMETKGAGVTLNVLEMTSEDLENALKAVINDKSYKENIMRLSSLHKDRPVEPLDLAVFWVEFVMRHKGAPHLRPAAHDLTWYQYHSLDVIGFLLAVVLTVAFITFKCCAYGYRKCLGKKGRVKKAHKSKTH
Solute carrier organic anion transporter family member 1B1, sequence (Q9Y6L6 whole entry): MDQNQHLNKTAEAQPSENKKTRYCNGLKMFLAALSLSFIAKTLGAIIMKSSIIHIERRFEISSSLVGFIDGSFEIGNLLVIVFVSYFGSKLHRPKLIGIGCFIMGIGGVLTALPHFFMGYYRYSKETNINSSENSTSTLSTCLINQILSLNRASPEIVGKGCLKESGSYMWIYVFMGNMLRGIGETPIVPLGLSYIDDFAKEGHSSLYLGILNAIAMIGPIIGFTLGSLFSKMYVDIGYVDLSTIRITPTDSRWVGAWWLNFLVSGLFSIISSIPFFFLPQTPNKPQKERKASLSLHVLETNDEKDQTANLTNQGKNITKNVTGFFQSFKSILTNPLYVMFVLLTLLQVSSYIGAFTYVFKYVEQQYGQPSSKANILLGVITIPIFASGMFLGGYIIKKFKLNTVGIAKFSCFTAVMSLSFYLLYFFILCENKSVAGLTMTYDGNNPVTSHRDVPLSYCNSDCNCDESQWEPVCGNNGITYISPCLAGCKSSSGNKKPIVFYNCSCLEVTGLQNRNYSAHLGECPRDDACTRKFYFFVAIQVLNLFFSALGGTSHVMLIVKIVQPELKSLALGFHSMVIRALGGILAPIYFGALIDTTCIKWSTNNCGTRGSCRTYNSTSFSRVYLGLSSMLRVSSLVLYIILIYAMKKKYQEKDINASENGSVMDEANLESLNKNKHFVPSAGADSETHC
Solute carrier organic anion transporter family member 1B3, sequence (Q9NPD5 whole entry): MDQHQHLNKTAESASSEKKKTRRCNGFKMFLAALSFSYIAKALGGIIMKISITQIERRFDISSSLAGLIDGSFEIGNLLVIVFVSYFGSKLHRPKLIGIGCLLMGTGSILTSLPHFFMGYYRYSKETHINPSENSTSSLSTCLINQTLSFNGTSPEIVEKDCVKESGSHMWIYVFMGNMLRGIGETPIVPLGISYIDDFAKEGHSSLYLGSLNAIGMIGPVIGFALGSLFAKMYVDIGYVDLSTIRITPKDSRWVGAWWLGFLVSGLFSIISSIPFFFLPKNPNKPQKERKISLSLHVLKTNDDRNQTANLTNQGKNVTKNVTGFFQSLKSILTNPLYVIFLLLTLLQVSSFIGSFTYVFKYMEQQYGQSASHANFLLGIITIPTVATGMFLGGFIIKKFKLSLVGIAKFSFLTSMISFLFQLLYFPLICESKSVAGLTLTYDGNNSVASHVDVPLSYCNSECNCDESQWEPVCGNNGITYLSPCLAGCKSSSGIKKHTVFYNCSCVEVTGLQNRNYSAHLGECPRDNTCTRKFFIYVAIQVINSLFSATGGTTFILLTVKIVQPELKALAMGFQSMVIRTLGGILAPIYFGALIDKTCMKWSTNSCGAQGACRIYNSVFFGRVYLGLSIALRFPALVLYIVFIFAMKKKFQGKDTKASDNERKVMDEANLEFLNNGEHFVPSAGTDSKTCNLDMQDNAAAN
UDP-glucuronosyltransferase 1A4, sequence (P22310 whole entry): as the sequence (P22310 whole entry) above
UGT1A9, sequence (O60656 whole entry): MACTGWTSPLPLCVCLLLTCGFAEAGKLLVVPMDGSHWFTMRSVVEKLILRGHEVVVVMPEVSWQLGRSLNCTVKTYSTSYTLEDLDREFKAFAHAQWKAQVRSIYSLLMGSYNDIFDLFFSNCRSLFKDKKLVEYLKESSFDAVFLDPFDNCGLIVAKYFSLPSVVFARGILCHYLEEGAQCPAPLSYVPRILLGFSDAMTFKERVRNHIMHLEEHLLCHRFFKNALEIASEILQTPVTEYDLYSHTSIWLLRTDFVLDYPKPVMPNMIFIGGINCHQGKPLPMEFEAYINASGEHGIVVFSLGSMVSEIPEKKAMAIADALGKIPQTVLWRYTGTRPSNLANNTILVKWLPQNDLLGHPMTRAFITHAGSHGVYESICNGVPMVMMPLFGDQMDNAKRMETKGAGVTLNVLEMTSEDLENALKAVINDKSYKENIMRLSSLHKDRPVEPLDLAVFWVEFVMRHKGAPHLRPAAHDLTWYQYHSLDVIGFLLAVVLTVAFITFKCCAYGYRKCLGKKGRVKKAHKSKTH
Broad substrate specificity ATP-binding cassette transporter ABCG2, sequence (Q9UNQ0 whole entry): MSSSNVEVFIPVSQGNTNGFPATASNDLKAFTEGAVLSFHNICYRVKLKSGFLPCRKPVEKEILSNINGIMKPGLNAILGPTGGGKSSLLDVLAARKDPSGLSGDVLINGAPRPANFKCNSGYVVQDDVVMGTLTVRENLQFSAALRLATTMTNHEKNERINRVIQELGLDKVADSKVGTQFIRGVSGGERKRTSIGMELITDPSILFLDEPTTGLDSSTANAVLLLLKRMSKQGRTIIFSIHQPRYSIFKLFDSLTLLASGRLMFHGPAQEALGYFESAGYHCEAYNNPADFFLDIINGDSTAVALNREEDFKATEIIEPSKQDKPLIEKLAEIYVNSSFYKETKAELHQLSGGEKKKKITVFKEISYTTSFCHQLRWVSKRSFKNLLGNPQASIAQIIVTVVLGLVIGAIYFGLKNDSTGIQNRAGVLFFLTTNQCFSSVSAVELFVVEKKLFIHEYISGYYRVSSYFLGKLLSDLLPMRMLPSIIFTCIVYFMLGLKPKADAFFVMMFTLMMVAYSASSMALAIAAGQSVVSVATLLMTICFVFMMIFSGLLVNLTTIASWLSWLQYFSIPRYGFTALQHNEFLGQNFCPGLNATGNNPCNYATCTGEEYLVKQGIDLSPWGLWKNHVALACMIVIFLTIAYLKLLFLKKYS
Multidrug and toxin extrusion protein 1, sequence (Q96FL8 whole entry): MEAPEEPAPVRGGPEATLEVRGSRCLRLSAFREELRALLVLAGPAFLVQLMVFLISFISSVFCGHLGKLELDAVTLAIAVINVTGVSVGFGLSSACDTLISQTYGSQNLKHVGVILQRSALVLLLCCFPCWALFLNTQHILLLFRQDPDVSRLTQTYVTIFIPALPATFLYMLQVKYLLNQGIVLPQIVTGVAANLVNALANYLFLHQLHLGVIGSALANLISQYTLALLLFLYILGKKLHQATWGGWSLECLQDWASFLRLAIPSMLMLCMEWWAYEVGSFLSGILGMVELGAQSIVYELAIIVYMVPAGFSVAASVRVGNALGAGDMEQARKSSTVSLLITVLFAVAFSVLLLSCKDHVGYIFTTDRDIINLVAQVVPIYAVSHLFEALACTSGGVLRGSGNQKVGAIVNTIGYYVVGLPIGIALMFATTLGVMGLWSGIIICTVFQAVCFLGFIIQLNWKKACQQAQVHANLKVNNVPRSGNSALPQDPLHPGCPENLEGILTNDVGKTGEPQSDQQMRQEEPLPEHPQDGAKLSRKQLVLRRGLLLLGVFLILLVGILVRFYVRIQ

Structure (SMILES) | inhibition (INH) [1] | Papp [2] [×10⁻⁶ cm/s] | half-life [3] [h] | activity at 10 µM (UGT1A9) [%] | CLH [5] [µL/min/mg] | CL [6] [µL/min/pmol] | Retention_time [7] [min] | fraction unbound [8] | activity at 10 µM (UGT1A3) [%] | inhibition (INH) [10] | CL [12] [µL/min/pmol] | CLH [13] [µL/min/mg] | inhibition (INH) [14] | half-life [15] [h] | half-life [16] [h] | inhibition (INH) [17] | logD [18] | Retention_time [20] [min] | Drug uptake [22] | inhibition (INH) [23] | other results
CCS(=O)(=O)c1ccc2oc(-c3ccc4c(c3)C=C[C@H](O)[C@H]4O)nc2c1 | Active | 33.3 | 0.65 | 12 | 8 | < 2.9 | 8.1 | 0.363 | 62 | Active | < 5.8 | 98 | Active | > 2.3 | 1.42 | Active | 2.04 | 8.2 | Metabolite_Detected | Active | IC50 [4]: 4 µM; IC50 [9]: 3.9 µM; Retention time [11]: 26.7 min; IC50 [19]: 10 µM; PPB [21]: Not Active; microsomal CLint [24]: 35 µL/min/mg; microsomal CLint [25]: < 10 µL/min/mg; half-life [26]: 0.117 h; solubility kinetic [27]: 96 µM (≈ 35.7 µg/mL)
CCS(=O)(=O)c1ccc2oc(-c3ccc4c(c3)[C@@H](O)[C@H](O)C=C4)nc2c1 | Not Active | 34.4 | 1.87 | 45 | 5 | < 2.9 | 8.9 | 0.128 | 79 | Not Active | < 5.8 | 5 | Active | > 2.3 | 2.37 | Active | 1.95 | 9 | Metabolite_Detected | Active | activity at 10 µM (UGT1A4): 84%; fraction unbound ([21]; read-out: PPB (converted)): 0.077; microsomal CLint [24]: 13 µL/min/mg; microsomal CLint [25]: < 10 µL/min/mg; half-life [26]: 2.38 h; solubility kinetic [27]: 210 µM (≈ 78 µg/mL)
